Results pooled from the literature.
Compare with care: the assays were run in different laboratories.
Action: inhibitor
DPP4: Dipeptidyl peptidase 4 (DPP4, Homo sapiens, UniProt P27487)
CDK9 with cyclin T1: Cyclin-dependent kinase 9, with cyclin T1 (CDK9, Homo sapiens, UniProt P50750)
ACHE: Acetylcholinesterase (ACHE, Homo sapiens, UniProt P22303)
APOBEC3G: DNA dC->dU-editing enzyme APOBEC-3G (APOBEC3G, Homo sapiens, UniProt Q9HC16)

`CC(C)C[C@@H]1C(=O)N[C@H]([C@@H](C)O)C(=O)N[C@H](C)[C@@H](C)C(=O)O[C@@H](Cc2ccccc2)C(=O)N(C)[C@@H](C(C)C)C(=O)N2CCC[C@H]2C(=O)N(C)[C@H](Cc2ccccc2)C2=N[C@@H](CS2)C(=O)N[C@H](C)C2=N[C@@H](CS2)C(=O)N1C` has an IC50 of 164 µM (DPP4; enzyme activity).
The IC50 of `COc1c(-c2ccccc2)oc2c(ccc3occc32)c1=O` is reported as greater than 100 µM (CDK9 with cyclin T1; enzyme activity, ADP detection).
`CC[C@H](C)[C@H](NC(=O)[C@@H]1CCCN1C(=O)[C@@H](NC(=O)[C@@H]1CCCN1C(=O)[C@@H](N)C(C)C)C(C)C)C(=O)O` has an IC50 of 103 µM (DPP4; enzyme activity, absorbance; pH 8).
For `C=CCn1c2cc(OC(=O)CCCCN3CCN(Cc4cccc(C)c4)CC3)ccc2c2ccnc(C)c21`, the IC50 was 0.0358 µM (ACHE; enzyme activity, Ellman).
For `CC(C)[C@H](N)C(=O)N1CCC[C@H]1C(=O)N[C@H](C(=O)N1CCC[C@H]1C(=O)N[C@@H](CCC(N)=O)C(=O)O)C(C)C`, the IC50 was 112 µM (DPP4; enzyme activity, absorbance; pH 8).
`CC[C@H]1NC(=O)[C@@H]2CSC(=N2)[C@@H](Cc2ccccc2)N(C)C(=O)[C@@H]2CCCN2C(=O)[C@H](C(C)C)N(C)C(=O)[C@H](Cc2ccccc2)OC(=O)[C@H](C)[C@@H](C)NC(=O)[C@@H]([C@@H](C)O)NC(=O)[C@@H](CC(C)C)N(C)C(=O)[C@@H]2CSC1=N2` gave an IC50 of 347 µM (DPP4; enzyme activity).
For `C[C@H]1CN(c2n[nH]c3nc(N[C@H]4CC[C@H](NS(=O)(=O)CCC(F)(F)F)CC4)ncc23)CCO1`, the IC50 was greater than 20 µM (Cyclin-dependent kinase 9 (CDK9, Homo sapiens, UniProt P50750); cell-free assay, chemoproteomics; lysate).
The IC50 of `CSCC[C@H](NC(=O)[C@H](Cc1c[nH]cn1)NC(=O)[C@H](Cc1c[nH]cn1)NC(=O)[C@@H](N)CCCCN)C(=O)N[C@@H](Cc1ccc(O)cc1)C(=O)N[C@H](C(=O)N[C@@H](CO)C(=O)NCC(=O)N[C@@H](CCCCN)C(=O)N[C@@H](C)C(=O)N[C@@H](CCCNC(=N)N)C(=O)NCC(=O)N[C@@H](Cc1c[nH]c2ccccc12)C(=O)N[C@@H](Cc1ccccc1)C(=O)O)C(C)C` is reported as 80 µM (APOBEC3G; enzyme activity; pH 7.4).
The IC50 of `CC(C)[C@H](N)C(=O)N1CCC[C@H]1C(=O)N[C@H](C(=O)N1CCC[C@H]1C(=O)N[C@H](C(=O)O)C(C)C)C(C)C` is reported as 59.1 µM (DPP4; enzyme activity, absorbance; pH 8).
With `Cc1cc(C)nc(Nc2ncc(C(=O)NCCc3c(C)[nH]c4ccccc34)cn2)c1` the IC50 was 4 µM (Cytochrome P450 2C8 (CYP2C8, Homo sapiens, UniProt P10632); enzyme activity; human, liver microsomes).
For `COc1c(-c2ccc3c(c2)OCO3)oc2c(ccc3occc32)c1=O`, the IC50 was 38.4 µM (CDK9 with cyclin T1; enzyme activity, ADP detection).
`CC[C@H](C)[C@H](N)C(=O)N[C@@H](Cc1c[nH]cn1)C(=O)N[C@@H](CC(C)C)C(=O)N[C@@H](Cc1ccc(O)cc1)C(=O)N[C@@H](Cc1ccc(O)cc1)C(=O)N[C@@H](Cc1ccccc1)C(=O)N[C@@H](CC(=O)O)C(=O)O` has an IC50 of 110 µM (APOBEC3G; enzyme activity; pH 7.4).
`CC[C@H](C)[C@H](N)C(=O)N1CCC[C@H]1C(=O)N[C@H](C(=O)N1CCC[C@H]1C(=O)N[C@H](C(=O)O)[C@@H](C)CC)C(C)C` has an IC50 of 57 µM (DPP4; enzyme activity, absorbance; pH 8).
For `C=CCn1c2cc(OC(=O)CCCCN3CCN(Cc4ccccc4F)CC3)ccc2c2ccnc(C)c21`, the IC50 was 0.15 µM (ACHE; enzyme activity, Ellman).
